From ChEMBL document CHEMBL1157391, “Apratoxin E, a cytotoxic peptolide from a guamanian collection of the marine cyanobacterium Lyngbya bouillonii” (J Nat Prod, 2008)
*1 amine or outer side, *2 acyl side, *3 side chain or, on linkers, in order; H or OH if unused. Where a SMILES comes first, the peptide text is derived from it. Bridges are numbered along the chain shown (N, C = ends). Roman numbers before positions name the chains, in order. [ ]: non-standard residue; d: D form. Actinocin(1to9) = Cc1c2oc3c(C)ccc(C(=O)[*:2])c3nc-2c(C(=O)[*:1])c(N)c1=O; NMeV = CN[C@H](C(=O)O)C(C)C; Sar = CNCC(=O)O

Key:
Format in all cases: functional, cell-based
HT-29 = test: Antiproliferative activity against human HT29 cells after 48 hrs by MTT assay; conditions: HT-29, 48 h
Outline: (§1)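 Cells grown in high-glucose DMEM with 10% FBS at 37 °C under humidified 5% CO2. Seeded in 96-well plates at 10 000 (HT29), 3000 (HeLa) or 5000 (U2OS) cells per well. Treated 24 h later with a concentration series; solvent controls were 1% EtOH or 1% DMSO. Viability read by MTT after 48 h incubation.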

U2OS = test: Antiproliferative activity against human U2OS cells after 48 hrs by MTT assay; outline: as §1
HeLa = test: Antiproliferative activity against human HeLa cells after 48 hrs by MTT assay; outline: as §1

Structure (SMILES) | IC50 (HT-29) | IC50 (U2OS) | IC50 (HeLa)
CC[C@H](C)[C@H]1C(=O)N2CCC[C@H]2C(=O)O[C@H](C(C)(C)C)C[C@@H](C)C/C=C(\C)C2=N[C@@H](/C=C(\C)C(=O)N[C@@H](Cc3ccc(OC)cc3)C(=O)N(C)[C@@H](C)C(=O)N1C)CS2 [E-DEHYDROAPRATOXIN A] | 41 nM | 160 nM | 121 nM
Cc1c2oc3c(C)ccc(C(=O)N[C@@H]4C(=O)N[C@H](C(C)C)C(=O)N5CCC[C@H]5C(=O)N(C)CC(=O)N(C)[C@@H](C(C)C)C(=O)O[C@@H]4C)c3nc-2c(C(=O)N[C@@H]2C(=O)N[C@H](C(C)C)C(=O)N3CCC[C@H]3C(=O)N(C)CC(=O)N(C)[C@@H](C(C)C)C(=O)O[C@@H]2C)c(N)c1=O [DACTINOMYCIN] (I: T[dV]P[Sar][NMeV] / II: T[dV]P[Sar][NMeV]; ester I:1-I:C, II:1-II:C; linker I:N-II:N via Actinocin(1to9)) | 2.9 nM | 3.2 nM | 0.4 nM
CC[C@H](C)[C@H]1C(=O)N2CCC[C@H]2C(=O)O[C@H](C(C)(C)C)C[C@@H](C)C/C=C/C2=N[C@@H](CCC(=O)N[C@@H](Cc3ccc(OC)cc3)C(=O)N(C)[C@@H](C)C(=O)N1C)CS2 [APRATOXIN E] | 21 nM | 59 nM | 72 nM
CC(=O)O[C@H]1C(=O)[C@@]2(C)[C@H]([C@H](OC(=O)c3ccccc3)[C@]3(O)C[C@H](OC(=O)[C@H](O)[C@@H](NC(=O)c4ccccc4)c4ccccc4)C(C)=C1C3(C)C)[C@]1(OC(C)=O)CO[C@@H]1C[C@@H]2O [PACLITAXEL] | 1.9 nM | 24 nM | 1.5 nM
CC[C@H](C)[C@H]1C(=O)N2CCC[C@H]2C(=O)O[C@H](C(C)(C)C)C[C@@H](C)C[C@H](O)[C@H](C)C2=N[C@@H](/C=C(\C)C(=O)N[C@@H](Cc3ccc(OC)cc3)C(=O)N(C)[C@@H](C)C(=O)N1C)CS2 [APRATOXIN A] | 1.4 nM | 10 nM | 10 nM
